Assay results as given in ChEMBL document CHEMBL1150811, “New modified eremophilanes from the roots of Psacalium radulifolium” (J Nat Prod, 2001).
≈ marks a conversion by molar mass, not a printed value.

Key:
Pseudomonas aeruginosa = experiment: Antimicrobial activity against Pseudomonas aeruginosa ATCC 27853; assay type: functional
Outline: (§1)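 Agar dilution: each natural product suspended in 10% DMSO and added at various concentrations to melted agar in Petri dishes; plates incubated 24 h at 37 °C; gentamicin and nystatin as reference standards; run in duplicate.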

Staphylococcus aureus = experiment: Antimicrobial activity against Staphylococcus aureus ATCC 6358
Proteus mirabilis = experiment: Antimicrobial activity against Proteus mirabilis ATCC 12453; assay type: functional; outline: as §1
Artemia salina = experiment: Toxicity against Artemia salina; assay type: organism-based; details: in vivo
Escherichia coli = experiment: Antimicrobial activity against Escherichia coli ATCC 8937; assay type: functional; outline: as §1
Candida albicans = experiment: Antimicrobial activity against Candida albicans ATCC 10231; assay type: functional; outline: as §1

SMILES | MIC (Pseudomonas aeruginosa) [µg/mL] | MIC (Staphylococcus aureus) [µg/mL] | MIC (Proteus mirabilis) [µg/mL] | LD50 (Artemia salina) [ppm] | MIC (Escherichia coli) [µg/mL] | MIC (Candida albicans) [µg/mL]
Cc1coc2c(O)c3c(c(C)c12)[C@@H](C)CCC3 [CACALOL] | > 400 | 12 (≈ 52.1 µM) | 12 (≈ 52.1 µM) | 12 | 25 (≈ 109 µM) | 12 (≈ 52.1 µM)
CC(=O)O[C@@H]1c2c(C)coc2C(=O)C2=CCC[C@H](C)[C@]21C [DECOMPOSTIN] | > 400 | > 400 | > 400 | > 1000 | > 400 | > 400
COc1c2c(c(C)c3c1OC(=O)[C@@]3(C)O)[C@@H](C)CCC2 [RADULIFOLIN B] | > 400 | 100 (≈ 362 µM) | – | 52.5 | > 400 | > 400
C[C@H]1CCCc2c(O)c(O)c3c(c21)COC(=O)C3(C)O (mixture of isomers) | > 400 | 200 | – | 230 | > 400 | > 400
C/C=C\C(=O)O[C@@H]1c2c(C)coc2C(=O)C2=CCC[C@H](C)[C@]21C [NEOADENOSTYLONE] | > 400 | > 400 | – | 21.7 | > 400 | > 400
COc1c2c(c(C)c3c(C)coc13)[C@@H](C)CC=C2 | > 400 | 400 (≈ 1650 µM) | > 400 | > 1000 | > 400 | > 400
Cc1coc2c1C(C)(O)C1=C(CCC[C@@H]1C)C2=O (mixture of isomers) [cacalone/epi-cacalone] | > 1000 | 250 | > 1000 | 269 | > 1000 | > 1000
Cc1coc2c(O)c3c(c(Cc4oc5c(O)c6c(c(C)c5c4C)[C@@H](C)CCC6)c12)[C@@H](C)CCC3 [ADENOSTIN A] | > 400 | 50 (≈ 109 µM) | – | 230 | > 400 | > 400
